According to ChEMBL document CHEMBL2021826, “Ester and carbamate ester derivatives of Biochanin A: synthesis and in vitro evaluation of estrogenic and antiproliferative activities” (Bioorg Med Chem, 2012):
Active and inactive are the calls of the source. No cut-off for these calls is given here.

Legend:
Homo sapiens [1] = organism: Homo sapiens; test: Estrogenic activity at estrogen receptor in human MCF7:D5L cells co-expressing ERE assessed as induction of luciferase gene expression at 100 nM after 16 hrs by microplate reader relative to untreated vehicle control; type: cell-based
Summary of the method: (§1)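 Separate wells received 100 nM PPT, or 100 nM MPP with or without 100 nM DPN, added 72 h after plating. Luciferase measured 16 h later relative to vehicle. Mean ± SEM, three experiments in triplicate; t-test vs vehicle.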

Homo sapiens [2] = organism: Homo sapiens; test: Estrogenic activity at estrogen receptor in human MCF7:D5L cells co-expressing ERE assessed as induction of luciferase gene expression at 100 nM after 16 hrs by microplate reader in presence of 100 nM ERalpha antagonist MPP; type: functional, cell-based; summary of the method: as §1
Ishikawa [3] = test: Estrogenic activity at estrogen receptor in human Ishikawa cells assessed as induction of alkaline phosphatase expression at 100 nM after 72 hrs by microplate reader; type: cell-based
Summary of the method: (§2)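 Separate wells received 100 nM PPT, or 100 nM MPP with or without 100 nM DPN. AlkP activity read 72 h after dosing, relative to vehicle. Mean ± SEM of three experiments in triplicate; t-test vs vehicle.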

[4] = Estrogenic activity at estrogen receptor in human Ishikawa cells assessed as induction of alkaline phosphatase expression at 100 nM after 72 hrs by microplate reader relative to estradiol in presence of 100 nM ERalpha antagonist MPP; type: functional; summary of the method: as §2
[5] = Estrogenic activity at estrogen receptor in human MCF7:D5L cells co-expressing ERE assessed as induction of luciferase gene expression after 16 hrs by microplate reader; type: cell-based
Summary of the method: (§3)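 MCF-7:D5L cells (MCF-7 stably carrying ERE-driven luciferase reporter) plated at 12,000/well in phenol red-free MEM with 1 µg/mL insulin and 5% DCC-FBS. Compounds up to 10 µM, or DMSO (0.1% final), added 72 h after plating. Luciferase read 16 h later, as % of vehicle. Three independent experiments in triplicate.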

Homo sapiens [6] = organism: Homo sapiens; test: Estrogenic activity at estrogen receptor in human MCF7:D5L cells co-expressing ERE assessed as induction of luciferase gene expression at 1 micoM after 16 hrs by microplate reader relative to untreated vehicle control; type: cell-based; summary of the method: as §3
Homo sapiens [7] = organism: Homo sapiens; test: Estrogenic activity at estrogen receptor in human MCF7:D5L cells co-expressing ERE assessed as induction of luciferase gene expression at 10 micoM after 16 hrs by microplate reader relative to untreated vehicle control; type: cell-based; summary of the method: as §3
MCF7 [8] = test: Antiproliferative activity against estrogen-deficient human MCF7 cells at 1 uM after 72 hrs by MTT assay relative to untreated vehicle control; type: functional
Summary of the method: (§4)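 MCF-7 cells plated at 8000/well in phenol red-free MEM with 1 µg/mL insulin and 5% DCC-FBS (estrogen-free). Compounds up to 10 µM (0.01–10 µM), or DMSO vehicle at 0.1% final, added 24 h after plating. MTT conversion read 72 h later at 550 and 690 nm (reference), as % of vehicle. […] Three independent experiments in triplicate.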

MCF7 [9] = test: Antiproliferative activity against estrogen-deficient human MCF7 cells at 10 uM after 72 hrs by MTT assay relative to untreated vehicle control; type: functional; summary of the method: as §4
[10] = Estrogenic activity at estrogen receptor in human Ishikawa cells assessed as induction of alkaline phosphatase expression after 72 hrs by microplate reader; type: cell-based
Summary of the method: (§5)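 Ishikawa cells plated at 12,000/well in phenol red-free MEM, 1 µg/mL insulin, 5% DCC-FBS. Compounds up to 10 µM, or DMSO (0.1% final), added 24 h after plating. Alkaline phosphatase activity read 72 h later on a plate reader, as % of vehicle-treated cells. […] Three independent experiments in triplicate.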

Ishikawa [11] = test: Estrogenic activity at estrogen receptor in human Ishikawa cells assessed as induction of alkaline phosphatase expression at 1 uM after 72 hrs by microplate reader relative to untreated vehicle control; type: cell-based; summary of the method: as §5
Ishikawa [12] = test: Estrogenic activity at estrogen receptor in human Ishikawa cells assessed as induction of alkaline phosphatase expression at 10 uM after 72 hrs by microplate reader relative to untreated vehicle control; type: cell-based; summary of the method: as §5
MCF7 [13] = test: Growth stimulation of human MCF7:D5L cells co-expressing ERE assessed as increase in viable cell number by MTT assay; type: functional, cell-based
MCF7 [14] = test: Growth stimulation of estrogen-deficient human MCF7 cells at 0.01 to 10 uM after 72 hrs by MTT assay; type: functional, cell-based; summary of the method: as §4
MCF7 [15] = test: Stimulation of proliferation of estrogen-deficient human MCF7 cells after 72 hrs by MTT assay; details: MCF7, 72 h
MDA-MB-231 [16] = test: Antiproliferative activity against ERalpha-deficient human MDA-MB-231 cells assessed as inhibition of cell proliferation at 10 uM after 72 hrs by MTT assay; type: functional; details: MDA-MB-231, 72 h
Summary of the method: (§6)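 MDA-MB-231 breast adenocarcinoma cells in phenol red-free MEM with 1 µg/mL insulin and 5% dextran-coated charcoal-treated FBS. Compound added 24 h after plating, DMSO vehicle at 0.1% final. Viable cells read 72 h later as MTT-formazan absorbance, 550 minus 690 nm reference, expressed as % of vehicle-treated cells.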

MDA-MB-231 [17] = test: Antiproliferative activity against ERalpha-deficient human MDA-MB-231 cells assessed as inhibition of cell proliferation at 1 uM after 72 hrs by MTT assay; type: functional, cell-based; summary of the method: as §6
Ishikawa [18] = test: Inhibition of estradiol-stimulated cell proliferation of human Ishikawa cells at 1 uM after 72 hrs by MTT assay; type: functional, cell-based
Ishikawa [19] = test: Inhibition of estradiol-stimulated cell proliferation of human Ishikawa cells at 10 uM after 72 hrs by MTT assay; type: functional, cell-based
Ishikawa [20] = test: Growth stimulation of human Ishikawa cells at 10 uM after 72 hrs by MTT assay; type: functional, cell-based
MCF7 [21] = test: Antiproliferative activity against estrogen-deficient human MCF7 cells after 72 hrs by MTT assay; type: functional, cell-based; details: MCF7, 72 h; summary of the method: as §4
Homo sapiens [22] = organism: Homo sapiens; test: Estrogenic activity at estrogen receptor in human MCF7:D5L cells co-expressing ERE assessed as induction of luciferase gene expression at => 0.1 nM after 16 hrs by microplate reader in presence of 100 nM ER destabilizer fulvestrant; type: cell-based; summary of the method: as §1
Ishikawa [23] = test: Estrogenic activity at estrogen receptor in human Ishikawa cells assessed as induction of alkaline phosphatase expression at => 0.1 nM after 72 hrs by microplate reader relative to untreated vehicle control in presence of 100 nM ER destabilizer fulvestrant; type: cell-based; summary of the method: as §2

## CCCc1c(-c2ccc(O)cc2)nn(-c2ccc(O)cc2)c1-c1ccc(O)cc1 [PROPYLPYRAZOLETRIOL]
Homo sapiens [1]
  Activity: Active
Homo sapiens [2]
  Activity: inactive
Ishikawa [3]
  Activity: Active
[4]
  Activity: 70%

## COc1ccc(-c2coc3cc(OC(=O)CCl)cc(O)c3c2=O)cc1
[5]
  EC50: 140 nM
Homo sapiens [6]
  Efficacy: 823%
Homo sapiens [7]
  Efficacy: 1310%
MCF7 [8]
  Efficacy: 152%
MCF7 [9]
  Efficacy: 155%
[10]
  EC50: 470 nM
Ishikawa [11]
  Efficacy: 314%
Ishikawa [12]
  Efficacy: 354%
MCF7 [13]
  Activity: inactive
MCF7 [14]
  Activity: Active
MCF7 [15]
  EC50: 550 nM

## CCCCCCCCCCCNC(=O)Oc1cc(O)c2c(=O)c(-c3ccc(OC)cc3)coc2c1
[5]
  EC50: 320 nM
Homo sapiens [6]
  Efficacy: 524%
Homo sapiens [7]
  Efficacy: 803%
MCF7 [8]
  Efficacy: 117%
MCF7 [9]
  Efficacy: 108%
[10]
  EC50: 1700 nM
Ishikawa [11]
  Efficacy: 203%
Ishikawa [12]
  Efficacy: 375%
MCF7 [13]
  Activity: inactive
MCF7 [14]
  Activity: inactive
MDA-MB-231 [16]
  inhibition at 10 µM: 21%
MDA-MB-231 [17]
  inhibition: inactive
Ishikawa [18]
  inhibition: Active
Ishikawa [19]
  inhibition: Active

## COc1ccc(-c2coc3cc(OC(=O)NCCCl)cc(O)c3c2=O)cc1
[5]
  EC50: 140 nM
Homo sapiens [6]
  Efficacy: 635%
Homo sapiens [7]
  Efficacy: 1140%
MCF7 [8]
  Efficacy: 139%
MCF7 [9]
  Efficacy: 166%
[10]
  EC50: 660 nM
Ishikawa [11]
  Efficacy: 295%
Ishikawa [12]
  Efficacy: 445%
MCF7 [13]
  Activity: inactive
MCF7 [14]
  Activity: Active
MCF7 [15]
  EC50: 680 nM

## COc1ccc(-c2coc3cc(OC(=O)NCCBr)cc(O)c3c2=O)cc1
[5]
  EC50: 220 nM
Homo sapiens [6]
  Efficacy: 531%
Homo sapiens [7]
  Efficacy: 1050%
MCF7 [8]
  Efficacy: 151%
MCF7 [9]
  Efficacy: 145%
[10]
  EC50: 620 nM
Ishikawa [11]
  Efficacy: 302%
Ishikawa [12]
  Efficacy: 440%
MCF7 [13]
  Activity: inactive
MCF7 [14]
  Activity: Active
MCF7 [15]
  EC50: 420 nM

## COc1ccc(-c2coc3cc(O)cc(O)c3c2=O)cc1 [BIOCHANIN]
[5]
  EC50: 300 nM
Homo sapiens [6]
  Efficacy: 490%
Homo sapiens [7]
  Efficacy: 733%
MCF7 [8]
  Efficacy: 161%
MCF7 [9]
  Efficacy: 167%
[10]
  EC50: 420 nM
Ishikawa [11]
  Efficacy: 310%
Ishikawa [12]
  Efficacy: 309%
MCF7 [14]
  Activity: Active
Ishikawa [20]
  Activity: Active
MCF7 [15]
  EC50: 210 nM

## C[C@]12CC[C@@H]3c4ccc(O)cc4CC[C@H]3[C@@H]1CC[C@@H]2O [ESTRADIOL]
[5]
  EC50: 0.0196 nM
Homo sapiens [6]
  Efficacy: 402%
Homo sapiens [7]
  Efficacy: 402%
MCF7 [21]
  EC50: 0.0064 nM
MCF7 [8]
  Efficacy: 185%
MCF7 [9]
  Efficacy: 185%
[10]
  EC50: 0.0246 nM
Ishikawa [11]
  Efficacy: 440%
Ishikawa [12]
  Efficacy: 440%
Homo sapiens [22]
  Activity: inactive
Ishikawa [23]
  Activity: inactive

## COc1ccc(-c2coc3cc(OC(=O)CBr)cc(O)c3c2=O)cc1
[5]
  EC50: 180 nM
Homo sapiens [6]
  Efficacy: 584%
Homo sapiens [7]
  Efficacy: 1320%
MCF7 [8]
  Efficacy: 156%
MCF7 [9]
  Efficacy: 154%
[10]
  EC50: 520 nM
Ishikawa [11]
  Efficacy: 332%
Ishikawa [12]
  Efficacy: 387%
MCF7 [13]
  Activity: inactive
MCF7 [14]
  Activity: Active
MCF7 [15]
  EC50: 280 nM
